Results pooled from the literature.
Lines come from different studies, so protocols differ.
Target: Serine/threonine-protein kinase 4 (STK4, Homo sapiens, UniProt Q13043)
Residues used in one study (Q13043 1-487): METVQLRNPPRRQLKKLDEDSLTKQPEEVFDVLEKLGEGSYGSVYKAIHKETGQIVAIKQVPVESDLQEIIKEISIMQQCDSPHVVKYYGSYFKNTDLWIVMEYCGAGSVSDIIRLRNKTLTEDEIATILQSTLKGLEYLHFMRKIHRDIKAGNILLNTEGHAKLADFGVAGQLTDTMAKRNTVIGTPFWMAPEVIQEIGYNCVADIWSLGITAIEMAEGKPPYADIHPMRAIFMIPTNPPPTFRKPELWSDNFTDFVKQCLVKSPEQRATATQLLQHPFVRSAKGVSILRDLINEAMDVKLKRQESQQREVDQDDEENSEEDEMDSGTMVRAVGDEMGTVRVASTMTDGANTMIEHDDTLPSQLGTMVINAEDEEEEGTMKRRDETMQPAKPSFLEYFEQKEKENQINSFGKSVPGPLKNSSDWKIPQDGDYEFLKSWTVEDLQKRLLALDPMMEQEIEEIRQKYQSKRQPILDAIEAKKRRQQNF

| Compound | observed | method | tested at | remaining binding [%] |
| --- | --- | --- | --- | --- |
| N[C@@H]1CCN(c2nccc(-c3cnn4ncccc34)n2)C1 | binding |  | 1 µM | 100 |
| COc1cnc(Nc2cccc(S(N)(=O)=O)c2)nc1N1CCN(c2ccccc2)C(=O)C1 | binding | competition with immobilised ligand | 1 µM | 98 |
| CN(C)c1nccc(-c2cnn3ncccc23)n1 | binding |  | 1 µM | 100 |
| O=C(NCCCC1CCCCC1)c1ccc(CNC(=O)c2cnn(-c3ccccc3)c2C(F)(F)F)cc1 | cell-free assay | competition with immobilised ligand | 0.1 µM | 100 |
| O=C(Nc1c[nH]nc1C(=O)NC1CCNCC1)c1cc(F)cc(F)c1 | binding | competition with immobilised ligand | 1 µM | 100 |
| Cc1c(C(=O)O)cc(-c2ccc(C3CCNCC3)cc2)c2ccc(-c3ccc(C(F)(F)F)cc3)cc12 | binding | competition with immobilised ligand | 1 µM | 95 |
| COc1ccnn2ncc(-c3ccnc(N(C)C)n3)c12 | binding |  | 1 µM | 100 |
| CNC(=O)[C@@H]1CC[C@@H](n2c(-c3ccc4cnccc4c3)nc3ccc(C(=O)NCc4cccc(C(N)=O)c4)cc32)C1 | binding | competition with immobilised ligand | 1 µM | 81 |
| CNC(=O)c1ccc(Nc2ncc(C(F)(F)F)c(NCc3nccnc3N(C)S(C)(=O)=O)n2)cc1 | cell-free assay | competition with immobilised ligand | 0.1 µM | 97 |
| c1cncc(-c2cccc(Nc3nccc(NC4CCCCC4)n3)c2)c1 | binding | competition with immobilised ligand | 10 µM | 97 |
| CSc1cccnc1N1CCN(Cc2nc3ccccc3[nH]2)CC1 | cell-free assay | competition with immobilised ligand | 1 µM | 85 |
| O=C(c1ccc(Nc2ncc(Cl)c(-c3ccc(Cl)s3)n2)cc1)N1CCC(N2CCCC2)CC1 | binding | competition with immobilised ligand | 1 µM | 90 |
| Nc1ncc2c(n1)-c1c([nH]c3ccc(C#CC4CC4)cc13)CCCC2 | binding | competition with immobilised ligand | 1 µM | 100 |
| O=C(NCCCN1CCOCC1)c1ccc(Nc2nccc(-c3cc4ccccc4s3)n2)cc1 | binding | competition with immobilised ligand | 1 µM | 100 |
| CC1CCCN1c1nccc(-c2cnn3ncccc23)n1 (centres unmarked) | binding |  | 1 µM | 98 |
| O=C1CCc2cc(Nc3cc(OC4CCOCC4)c([N+](=O)[O-])cc3Cl)ccc2N1 | cell-free assay | competition with immobilised ligand | 1 µM | 100 |
| C[C@@H]1CCN(c2nccc(-c3cnn4ncccc34)n2)C1 | binding |  | 1 µM | 85 |
| Nc1c(C(=O)NCc2ccc(C(=O)NCCCC3CCCCC3)cc2)cnn1-c1ccccc1 | cell-free assay | competition with immobilised ligand | 0.1 µM | 100 |
| Cc1cnn2ncc(-c3ccnc(N(C)C)n3)c2c1 | binding |  | 1 µM | 97 |
| O=C(NCCCN1CCOCC1)c1ccc(Nc2ncc(Cl)c(-c3ccc(Cl)s3)n2)cc1 | binding | competition with immobilised ligand | 1 µM | 90 |
